According to ChEMBL document CHEMBL4689842, “EUbOPEN Chemogenomics Library wave 1” (2021):

Tested on: HEK-293T
Test: Multiplex assay against HEK293T;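 for Population Tubulin-Different-Phenotype (%): share of the cells with healthy nuclei that show this phenotype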
Assay type: toxicity, cell-based
Details: human
In short: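 Values for tubulin, mitochondrial-mass and membrane-permeability phenotypes are per cents of cells with healthy nuclei. These cells were identified by CellPathfinder machine-learning gating of live cells that had been stained at seeding with Hoechst33342, BioTracker Green Microtubule Cytoskeleton Dye, MitoTracker Red and Annexin V Alexa Fluor 680 and imaged on a CQ1 microscope at 37°C and 5% CO2 after compound addition. The gating first set Hoechst high-intensity objects apart from normal cells, then split normal cells into healthy, pyknosed or fragmented nuclei, and pyknosed cells into mitotic or apoptotic.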

[1] = 12 h, 1 µM, compound concentration 1 uM, replicate 1
[2] = 12 h, 1 µM, compound concentration 1 uM, replicate 2
[3] = 12 h, 10 µM, compound concentration 10 uM, replicate 1
[4] = 12 h, 10 µM, compound concentration 10 uM, replicate 2
[5] = 24 h, 1 µM, compound concentration 1 uM, replicate 1
[6] = 24 h, 1 µM, compound concentration 1 uM, replicate 2
[7] = 24 h, 10 µM, compound concentration 10 uM, replicate 1
[8] = 24 h, 10 µM, compound concentration 10 uM, replicate 2
[9] = 48 h, 1 µM, compound concentration 1 uM, replicate 1
[10] = 48 h, 1 µM, compound concentration 1 uM, replicate 2
[11] = 48 h, 10 µM, compound concentration 10 uM, replicate 1
[12] = 48 h, 10 µM, compound concentration 10 uM, replicate 2

CN1C(=O)[C@@H](NC(=O)c2cc3ccccc3[nH]2)N=C(c2ccccc2)c2ccccc21 [DEVAZEPIDE]
Population Apoptotic (%) [1]: 49%
Population Fragmented Nuclei (%) [1]: 9%
Population Healthy Nuclei (%) [1]: 38%
Population Hoechst High Intensity Objects (%) [1]: 11%
Population Membrane Permeable-Phenotype (%) [1]: 8%
Population Mitochondria Different-Phenotype (%) [1]: 73%
Population Mitotic Cells (%) [1]: 50%
Population Normal (%) [1]: 88%
Population Pyknosed Nuclei (%) [1]: 52%
Population Tubulin-Different-Phenotype (%) [1]: 50%
Total Cell Count [1]: 314
Population Apoptotic (%) [2]: 12%
Population Fragmented Nuclei (%) [2]: 6%
Population Healthy Nuclei (%) [2]: 36%
Population Hoechst High Intensity Objects (%) [2]: 3%
Population Membrane Permeable-Phenotype (%) [2]: 9%
Population Mitochondria Different-Phenotype (%) [2]: 34%
Population Mitotic Cells (%) [2]: 87%
Population Normal (%) [2]: 96%
Population Pyknosed Nuclei (%) [2]: 56%
Population Tubulin-Different-Phenotype (%) [2]: 28%
Total Cell Count [2]: 205
Population Apoptotic (%) [3]: 58%
Population Fragmented Nuclei (%) [3]: 11%
Population Healthy Nuclei (%) [3]: 24%
Population Hoechst High Intensity Objects (%) [3]: 15%
Population Membrane Permeable-Phenotype (%) [3]: 5%
Population Mitochondria Different-Phenotype (%) [3]: 88%
Population Mitotic Cells (%) [3]: 41%
Population Normal (%) [3]: 84%
Population Pyknosed Nuclei (%) [3]: 63%
Population Tubulin-Different-Phenotype (%) [3]: 76%
Total Cell Count [3]: 287
Population Apoptotic (%) [4]: 25%
Population Fragmented Nuclei (%) [4]: 4%
Population Healthy Nuclei (%) [4]: 34%
Population Hoechst High Intensity Objects (%) [4]: 3%
Population Membrane Permeable-Phenotype (%) [4]: 15%
Population Mitochondria Different-Phenotype (%) [4]: 48%
Population Mitotic Cells (%) [4]: 74%
Population Normal (%) [4]: 96%
Population Pyknosed Nuclei (%) [4]: 60%
Population Tubulin-Different-Phenotype (%) [4]: 66%
Total Cell Count [4]: 228
Population Apoptotic (%) [5]: 48%
Population Fragmented Nuclei (%) [5]: 11%
Population Healthy Nuclei (%) [5]: 36%
Population Hoechst High Intensity Objects (%) [5]: 13%
Population Membrane Permeable-Phenotype (%) [5]: 3%
Population Mitochondria Different-Phenotype (%) [5]: 67%
Population Mitotic Cells (%) [5]: 51%
Population Normal (%) [5]: 86%
Population Pyknosed Nuclei (%) [5]: 51%
Population Tubulin-Different-Phenotype (%) [5]: 52%
Total Cell Count [5]: 327
Population Apoptotic (%) [6]: 14%
Population Fragmented Nuclei (%) [6]: 4%
Population Healthy Nuclei (%) [6]: 57%
Population Hoechst High Intensity Objects (%) [6]: 2%
Population Membrane Permeable-Phenotype (%) [6]: 15%
Population Mitochondria Different-Phenotype (%) [6]: 20%
Population Mitotic Cells (%) [6]: 85%
Population Normal (%) [6]: 97%
Population Pyknosed Nuclei (%) [6]: 37%
Population Tubulin-Different-Phenotype (%) [6]: 34%
Total Cell Count [6]: 231
Population Apoptotic (%) [7]: 56%
Population Fragmented Nuclei (%) [7]: 16%
Population Healthy Nuclei (%) [7]: 15%
Population Hoechst High Intensity Objects (%) [7]: 17%
Population Membrane Permeable-Phenotype (%) [7]: 5%
Population Mitochondria Different-Phenotype (%) [7]: 91%
Population Mitotic Cells (%) [7]: 43%
Population Normal (%) [7]: 82%
Population Pyknosed Nuclei (%) [7]: 67%
Population Tubulin-Different-Phenotype (%) [7]: 91%
Total Cell Count [7]: 284
Population Apoptotic (%) [8]: 41%
Population Fragmented Nuclei (%) [8]: 7%
Population Healthy Nuclei (%) [8]: 46%
Population Hoechst High Intensity Objects (%) [8]: 4%
Population Membrane Permeable-Phenotype (%) [8]: 15%
Population Mitochondria Different-Phenotype (%) [8]: 47%
Population Mitotic Cells (%) [8]: 58%
Population Normal (%) [8]: 95%
Population Pyknosed Nuclei (%) [8]: 46%
Population Tubulin-Different-Phenotype (%) [8]: 74%
Total Cell Count [8]: 245
Population Apoptotic (%) [9]: 50%
Population Fragmented Nuclei (%) [9]: 15%
Population Healthy Nuclei (%) [9]: 28%
Population Hoechst High Intensity Objects (%) [9]: 16%
Population Membrane Permeable-Phenotype (%) [9]: 6%
Population Mitochondria Different-Phenotype (%) [9]: 48%
Population Mitotic Cells (%) [9]: 50%
Population Normal (%) [9]: 83%
Population Pyknosed Nuclei (%) [9]: 55%
Population Tubulin-Different-Phenotype (%) [9]: 41%
Total Cell Count [9]: 356
Population Apoptotic (%) [10]: 9%
Population Fragmented Nuclei (%) [10]: 5%
Population Healthy Nuclei (%) [10]: 74%
Population Hoechst High Intensity Objects (%) [10]: 4%
Population Membrane Permeable-Phenotype (%) [10]: 7%
Population Mitochondria Different-Phenotype (%) [10]: 11%
Population Mitotic Cells (%) [10]: 90%
Population Normal (%) [10]: 95%
Population Pyknosed Nuclei (%) [10]: 20%
Population Tubulin-Different-Phenotype (%) [10]: 34%
Total Cell Count [10]: 361
Population Apoptotic (%) [11]: 66%
Population Fragmented Nuclei (%) [11]: 24%
Population Healthy Nuclei (%) [11]: 6%
Population Hoechst High Intensity Objects (%) [11]: 22%
Population Membrane Permeable-Phenotype (%) [11]: 7%
Population Mitochondria Different-Phenotype (%) [11]: 100%
Population Mitotic Cells (%) [11]: 33%
Population Normal (%) [11]: 77%
Population Pyknosed Nuclei (%) [11]: 69%
Population Tubulin-Different-Phenotype (%) [11]: 84%
Total Cell Count [11]: 276
Population Apoptotic (%) [12]: 63%
Population Fragmented Nuclei (%) [12]: 12%
Population Healthy Nuclei (%) [12]: 44%
Population Hoechst High Intensity Objects (%) [12]: 5%
Population Membrane Permeable-Phenotype (%) [12]: 22%
Population Mitochondria Different-Phenotype (%) [12]: 41%
Population Mitotic Cells (%) [12]: 36%
Population Normal (%) [12]: 94%
Population Pyknosed Nuclei (%) [12]: 43%
Population Tubulin-Different-Phenotype (%) [12]: 64%
Total Cell Count [12]: 237
